PLC-gamma1 inh: PLC-gamma1 enzyme inhibitors, primary screen, biochemical, fluorescence, purified enzyme; fluorogenic substrate; 370,000 tested, 0.84% active; 1-phosphatidylinositol 4,5-bisphosphate phosphodiesterase gamma-1 (Homo sapiens), P19174; inhibition, % at 12.2 µM; AID 720700, 2013; in the data active = inhibition above about 9.5%
PLCb3 inh: human PLC-beta3 inhibitors, primary screen, biochemical, fluorescence | 1-phosphatidylinositol 4,5-bisphosphate phosphodiesterase beta-3 (Homo sapiens), Q01970 | Purified PLC-beta3, fluorogenic substrate | inhibition, % at 12.2 µM | 370,000 tested, 0.18% active | AID 720704, 2013; in the data active = inhibition above about 11%
Target sequence (Q01970 whole entry, looked up): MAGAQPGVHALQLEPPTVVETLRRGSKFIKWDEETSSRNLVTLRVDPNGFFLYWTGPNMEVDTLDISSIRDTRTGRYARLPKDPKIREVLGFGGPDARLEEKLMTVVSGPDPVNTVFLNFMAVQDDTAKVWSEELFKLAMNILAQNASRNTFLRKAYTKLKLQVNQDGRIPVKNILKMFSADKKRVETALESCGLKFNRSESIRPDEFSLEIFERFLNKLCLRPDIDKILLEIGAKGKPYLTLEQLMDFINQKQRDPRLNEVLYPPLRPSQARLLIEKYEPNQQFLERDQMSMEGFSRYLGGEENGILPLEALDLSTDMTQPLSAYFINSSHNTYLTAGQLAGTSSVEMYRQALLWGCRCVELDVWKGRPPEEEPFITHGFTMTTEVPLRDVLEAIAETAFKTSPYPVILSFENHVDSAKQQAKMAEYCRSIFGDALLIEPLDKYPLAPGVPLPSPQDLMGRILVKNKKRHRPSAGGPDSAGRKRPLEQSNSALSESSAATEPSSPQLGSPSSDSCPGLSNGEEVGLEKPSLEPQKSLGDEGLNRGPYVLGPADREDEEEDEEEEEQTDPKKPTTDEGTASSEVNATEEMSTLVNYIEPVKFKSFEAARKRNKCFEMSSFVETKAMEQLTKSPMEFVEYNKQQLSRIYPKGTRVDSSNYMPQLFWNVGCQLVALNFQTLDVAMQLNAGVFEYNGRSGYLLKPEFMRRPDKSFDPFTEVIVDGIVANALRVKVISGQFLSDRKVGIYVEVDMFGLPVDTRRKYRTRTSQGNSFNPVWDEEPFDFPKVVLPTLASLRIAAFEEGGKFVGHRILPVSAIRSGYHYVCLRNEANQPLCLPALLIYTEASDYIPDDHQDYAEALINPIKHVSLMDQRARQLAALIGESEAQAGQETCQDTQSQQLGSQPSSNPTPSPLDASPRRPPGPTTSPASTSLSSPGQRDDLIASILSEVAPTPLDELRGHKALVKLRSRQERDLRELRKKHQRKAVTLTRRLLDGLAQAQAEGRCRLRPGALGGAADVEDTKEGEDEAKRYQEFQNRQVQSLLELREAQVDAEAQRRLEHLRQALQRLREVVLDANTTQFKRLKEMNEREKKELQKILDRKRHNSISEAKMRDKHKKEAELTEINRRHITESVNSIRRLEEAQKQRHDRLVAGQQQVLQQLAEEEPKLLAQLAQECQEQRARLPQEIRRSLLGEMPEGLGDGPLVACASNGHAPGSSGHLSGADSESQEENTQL
NTR1 ag: agonists of human NTR1, primary screen, imaging, U2OS cells, beta-arrestin-GFP, high content; activation, % at 20 µM; Neurotensin receptor type 1 (Homo sapiens), P30989; 330,000 tested, 0.17% active; NTR1-U2OS beta-arrestin-GFP spot imaging, agonist mode;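 active = activation at or above 40% of the spot to cytoplasm intensity ratio, with at least 20 cells analyzed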
Arr AP2 block: inhibitors of beta-arrestin/AP2 binding, primary screen, biochemical, GPCR trafficking, flow cytometry; 340,000 tested, 0.31% active; FITC-arrestin peptide / GST-AP2 beads; AP2 beta2 appendage carries R879A mutation; beta-arrestin 1 C-terminal peptide binding to AP2 beta2-adaptin appendage (human); inhibition, % at 10 µM; AID 504490, 2011;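 active = inhibition above a set limit, near 3 SD of compounds lacking own fluorescence, cut at about 54% in these data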
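System: GST-AP2 R879A glutathione beads | Also added: FITC-arrestin peptide, 50 nM | Times: 12 min plus 1 h, RT | Signal: Bead flow cytometry, FITC channel | Buffer or medium: PBS with 0.05% Tween 20 and 0.1% BSA | Read-out basis: Percent drop in bead-associated FITC signal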
Arr AP2 CP1: inhibitors of arrestin peptide binding to AP2, confirmation, biochemical, cherry pick 1, flow cytometry beads | AID 504908, 2011 | shares compounds with Arr AP2 block | GST-AP2 beads, FITC arrestin peptide binding; GST-fused beta2-adaptin appendage, R879A mutant | inhibition, % at 10 µM | 1,300 tested, 2% active;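 active = inhibition above a set limit, roughly 3 SD of non-fluorescent compound noise, cut at about 38% in these data; inactive = inhibition at or below that limit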;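 note: loss of bead fluorescence from 50 nM FITC arrestin peptide bound to appendage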
GST-FITC bead: GST-fluorescein capture on glutathione beads, confirmation, artefact control for arrestin-AP2 inhibitor project, biochemical, cherry pick 1, flow cytometry. GST-fluorescein binding to GSH beads, fluorescence, counter-screen. inhibition, % at 10 µM. 1,300 tested, 2% active. shares compounds with Arr AP2 block;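 active = inhibition above 50%, about 3 SD of the inhibition seen with non-fluorescent compounds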;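 note: fluorescein maleimide labelled GST captured on 4 micron glutathione beads; higher means more loss of bead fluorescence from quenching or blocked binding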
Of the large screens only hits and unclear results are named; the others gave an inactive call (follow-up assays come after a bar, where shown). In the library only some 1.3% were active in any assay of this set; here they are far more common.

COC(=O)c1cccc(Cn2c(Cl)c(/C=N/NC(=O)c3ccco3)sc2=O)c1	Arr AP2 block 57 | Arr AP2 CP1 inactive | GST-FITC bead inactive
C(=N\n1cnnc1)/c1ccc(N2CCOCC2)s1	Arr AP2 block 92 | Arr AP2 CP1 inactive | GST-FITC bead inactive
Cc1cccc(CCNC(=O)Cn2ncc3c2-c2cc(C)ccc2OC3)c1	none (no result: NTR1 ag, Arr AP2 block)
O=C(c1ccc(-c2ccc([N+](=O)[O-])cc2)o1)N1CCN(S(=O)(=O)c2cccs2)CC1	Arr AP2 block 65 | Arr AP2 CP1 inactive | GST-FITC bead inactive
COc1ccc(C(=O)NC(=S)Nc2ccc(NC(=O)c3ccco3)cc2)cc1[N+](=O)[O-]	none
COc1ccc(Cn2c(=O)[nH]c3cc(C(=O)NCCc4ccc(S(N)(=O)=O)cc4)ccc3c2=O)cc1	Arr AP2 block 110 | Arr AP2 CP1 inactive | GST-FITC bead inactive
CCOc1ccc(NS(=O)(=O)c2ccc(NC(=S)NC(=O)C(C)C)cc2)cc1	none
Cn1c(=O)c2c(c3ccccc31)OC(C)(C)C=C2	none (no result: NTR1 ag, Arr AP2 block)
CCCCn1c(N)c(N(CCOC)C(=O)COC(=O)COc2ccccc2C#N)c(=O)[nH]c1=O	Arr AP2 block 56 | Arr AP2 CP1 inactive | GST-FITC bead inactive
COc1ccccc1CCNC(=O)C1CCC(=O)N(Cc2ccccc2OC)C1 (stereo not drawn)	Arr AP2 block 66 | Arr AP2 CP1 inactive | GST-FITC bead inactive
CC(C)(C)c1ccc(-c2noc(CCC(N)=O)n2)cc1	none
NNC(=O)c1cc(O)c(O)c(O)c1	none | Arr AP2 CP1 inactive | GST-FITC bead inactive
COc1cccc(NC(=O)CC(C)=O)c1	Arr AP2 block 57 | Arr AP2 CP1 inactive | GST-FITC bead inactive
Cn1c(=O)n(C)c2cc(N3CCCCC3)c(NC(=O)c3cccc(Cl)c3)cc21	none | Arr AP2 CP1 inactive | GST-FITC bead inactive
COc1cccc(CNC(=O)[C@H]2CCCN2C(=O)[C@H]2CCCN2C(=O)N2CCOCC2)c1	none (no result: NTR1 ag, Arr AP2 block)
COc1cc(C(=O)OCC(=O)c2c(N)n(C)c(=O)n(C)c2=O)ccc1OCCC(C)C	Arr AP2 block 55 | Arr AP2 CP1 inactive | GST-FITC bead inactive
COC(=O)[C@]12C[C@H](CC(=O)NCc3ccc(C)o3)C(=O)N(Cc3cccc4ccccc34)C1=C[C@H](C1CCCC1)O[C@@H]2C	none (no result: NTR1 ag, Arr AP2 block)
Cc1ccc(NC(=O)Nc2cnccn2)c(C)c1	none | Arr AP2 CP1 inactive | GST-FITC bead inactive
O=C(CSc1nc2ccccc2nc1N1CCOCC1)N1CCN(S(=O)(=O)c2cccc([N+](=O)[O-])c2)CC1	none (no result: NTR1 ag, Arr AP2 block)
Cc1cc(N/N=C/c2cccc(Br)c2)nc2ccccc12	Arr AP2 block 57 | Arr AP2 CP1 inactive | GST-FITC bead inactive
Cn1c(N)c(C(=O)COC(=O)c2ccc(F)cc2Cl)c(=O)n(C)c1=O	none | Arr AP2 CP1 inactive | GST-FITC bead inactive
CCCOc1ccc(C(=O)OCC(=O)c2c(N)n(C)c(=O)n(C)c2=O)cc1OC	none
Cc1cccc(NC(=O)Nc2cnccn2)c1	none | Arr AP2 CP1 inactive | GST-FITC bead inactive
C#CCNC(=O)C[C@H]1C[C@@]2(C(=O)OC)C(=C[C@H](C3CCCC3)O[C@@H]2C)N(Cc2cccc3ccccc23)C1=O	none (no result: NTR1 ag, Arr AP2 block)
CC(=O)Nc1cccc(NC(=O)C2CC(=O)N(C3CCCCC3)C2)c1 (stereo not drawn)	Arr AP2 block 61 | Arr AP2 CP1 inactive | GST-FITC bead inactive
COCC(=O)N(C)[C@H]1C[C@H]2c3[nH]c4c(-c5ccccc5)cccc4c3CCN2C(=O)[C@H]1[C@H](C)O	none (no result: NTR1 ag, Arr AP2 block)
CCC[C@H]1[C@H](N)CC[C@@]23CCCN2C(=O)CCC[C@@H]13	none (no result: NTR1 ag, Arr AP2 block)
CCOc1ccc(CCNC(=O)Cc2ccccc2)cc1OCC	none (no result: NTR1 ag, Arr AP2 block)
CC(=O)c1c(C)[nH]c(C(=O)OCC(=O)c2c(N)n(CC(C)C)c(=O)n(C)c2=O)c1C	none | Arr AP2 CP1 inactive | GST-FITC bead inactive

Compound activity deposited in PubChem BioAssay by several laboratories.
